Measured values as given in ChEMBL document CHEMBL1123550, “Synthesis and biological activity of benzothiazolo[3,2-a]quinolone antibacterial agents” (1986).
In brackets after ≈: the same amount, converted by molar mass.

What was measured:
Streptococcus pyogenes = test: The compound was tested in vitro for antibiotic activity against Streptococcus pyogenes 930
Staphylococcus aureus [1] = test: The compound was tested in vitro for antibiotic activity against Staphylococcus aureus ATCC 6538P; assay type: functional
Summary of the method: (§1)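 Overnight cultures were grown in brain-heart infusion broth at 36 °C. The compound was diluted twofold in brain-heart infusion agar over a range of 200 to 0.005 µg/mL (final). Each plate received about 10⁴ organisms and was incubated at 36 °C for 18 h. The MIC was taken as the lowest concentration giving no visible growth.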

Acinetobacter = test: Compound was tested in vitro for antibiotic activity against the bacteria Acinetobacter sp. CMX669; assay type: functional
Summary of the method: as §1

Staphylococcus aureus [2] = test: The compound was tested in vitro for antibiotic activity against Staphylococcus aureus 686B; assay type: functional
Summary of the method: as §1

Escherichia coli = test: Compound was tested in vitro for antibiotic activity against the bacteria Escherichia coli juhl; assay type: functional
Summary of the method: as §1

Pseudomonas aeruginosa [3] = test: Compound was tested in vitro for antibiotic activity against the bacteria Pseudomonas aeruginosa 5007; assay type: functional
Summary of the method: as §1

[4] = tested on: Staphylococcus epidermidis; test: The compound was tested in vitro for antibiotic activity against Staphylococcus epidermidis 3519; assay type: functional
Summary of the method: as §1

Klebsiella pneumoniae = test: Compound was tested in vitro for antibiotic activity against the bacteria Klebsiella pneumoniae 8045; assay type: functional
Summary of the method: as §1

Klebsiella aerogenes = test: Compound was tested in vitro for antibiotic activity against bacteria Enterobacter aerogenes ATCC 13048; assay type: functional
Summary of the method: as §1

Enterococcus faecium = test: The compound was tested in vitro for antibiotic activity against […] ATCC 8043; assay type: functional
Summary of the method: as §1

Pseudomonas aeruginosa [5] = test: Compound was tested in vitro for antibiotic activity against the bacteria Pseudomonas aeruginosa K799/WT; assay type: functional
Summary of the method: as §1

CN1CCN(c2cc3c(cc2F)c(=O)c(C(=O)O)cn3-c2ccccc2)CC1 gave an MIC (Streptococcus pyogenes) of 3.1 µg/mL (≈ 8.13 µM).

For CCC(=O)N1CCN(c2cc3c(cc2F)c(=O)c(C(=O)O)c2sc4ccccc4n23)CC1, the MIC (Staphylococcus aureus [1]) was 0.39 µg/mL (≈ 0.86 µM), the MIC (Acinetobacter) was 0.1 µg/mL (≈ 0.221 µM) and the MIC (Staphylococcus aureus [2]) was 0.39 µg/mL (≈ 0.86 µM). It also gave an MIC (Escherichia coli) of 6.2 µg/mL (≈ 13.7 µM), an MIC (Pseudomonas aeruginosa [3]) greater than 100 µg/mL and an MIC [4] of 0.39 µg/mL (≈ 0.86 µM). The MIC (Streptococcus pyogenes) was 3.1 µg/mL (≈ 6.84 µM), the MIC (Klebsiella pneumoniae) was 1.56 µg/mL (≈ 3.44 µM) and the MIC (Klebsiella aerogenes) was 12.5 µg/mL (≈ 27.6 µM). For the same compound, the MIC (Enterococcus faecium) was 6.2 µg/mL (≈ 13.7 µM) and the MIC (Pseudomonas aeruginosa [5]) was greater than 100 µg/mL.

Compound Cc1ccccc1-n1cc(C(=O)O)c(=O)c2cc(F)c(N3CCN(C)CC3)cc21 has an MIC (Streptococcus pyogenes) of 50 µg/mL (≈ 126 µM).

Compound O=C(O)c1cn(-c2ccccc2)c2cc(N3CCNCC3)c(F)cc2c1=O has an MIC [4] of 0.78 µg/mL (≈ 2.12 µM) and an MIC (Streptococcus pyogenes) of 1.56 µg/mL (≈ 4.25 µM).

Compound O=C(O)c1c(=O)c2cc(F)c(N3CCNCC3)cc2n2c1sc1ccccc12 has an MIC (Staphylococcus aureus [1]) of 0.39 µg/mL (≈ 0.981 µM), an MIC (Acinetobacter) of 0.39 µg/mL (≈ 0.981 µM) and an MIC (Staphylococcus aureus [2]) of 0.39 µg/mL (≈ 0.981 µM). It also gave an MIC (Escherichia coli) of 0.2 µg/mL (≈ 0.503 µM), an MIC (Pseudomonas aeruginosa [3]) of 1.56 µg/mL (≈ 3.93 µM) and an MIC [4] of 0.39 µg/mL (≈ 0.981 µM). For the same compound, the MIC (Streptococcus pyogenes) was 0.78 µg/mL (≈ 1.96 µM), the MIC (Klebsiella pneumoniae) was 0.2 µg/mL (≈ 0.503 µM) and the MIC (Klebsiella aerogenes) was 0.78 µg/mL (≈ 1.96 µM). For the same compound, the MIC (Enterococcus faecium) was 0.78 µg/mL (≈ 1.96 µM) and the MIC (Pseudomonas aeruginosa [5]) was 1.56 µg/mL (≈ 3.93 µM).

Compound CC(=O)N1CCN(c2cc3c(cc2F)c(=O)c(C(=O)O)c2sc4ccccc4n23)CC1 has an MIC (Staphylococcus aureus [1]) of 0.2 µg/mL (≈ 0.455 µM), an MIC (Acinetobacter) of 6.2 µg/mL (≈ 14.1 µM) and an MIC (Staphylococcus aureus [2]) of 0.2 µg/mL (≈ 0.455 µM). The MIC (Escherichia coli) was 6.2 µg/mL (≈ 14.1 µM), the MIC (Pseudomonas aeruginosa [3]) was greater than 100 µg/mL and the MIC [4] was 0.39 µg/mL (≈ 0.887 µM). It also gave an MIC (Streptococcus pyogenes) of 3.1 µg/mL (≈ 7.05 µM), an MIC (Klebsiella pneumoniae) of 1.56 µg/mL (≈ 3.55 µM) and an MIC (Klebsiella aerogenes) greater than 100 µg/mL. It also gave an MIC (Enterococcus faecium) of 6.2 µg/mL (≈ 14.1 µM) and an MIC (Pseudomonas aeruginosa [5]) greater than 100 µg/mL.

For CN1CCN(c2cc3c(cc2F)c(=O)c(C(=O)O)c2sc4ccccc4n23)CC1, the MIC (Staphylococcus aureus [1]) was 0.39 µg/mL (≈ 0.948 µM), the MIC (Acinetobacter) was 0.39 µg/mL (≈ 0.948 µM) and the MIC (Staphylococcus aureus [2]) was 0.39 µg/mL (≈ 0.948 µM). For the same compound, the MIC (Escherichia coli) was 0.78 µg/mL (≈ 1.9 µM), the MIC (Pseudomonas aeruginosa [3]) was 6.2 µg/mL (≈ 15.1 µM) and the MIC [4] was 0.78 µg/mL (≈ 1.9 µM). It also gave an MIC (Streptococcus pyogenes) of 1.56 µg/mL (≈ 3.79 µM), an MIC (Klebsiella pneumoniae) of 0.39 µg/mL (≈ 0.948 µM) and an MIC (Klebsiella aerogenes) of 1.56 µg/mL (≈ 3.79 µM). The MIC (Enterococcus faecium) was 1.56 µg/mL (≈ 3.79 µM) and the MIC (Pseudomonas aeruginosa [5]) was 6.2 µg/mL (≈ 15.1 µM).

In the case of Cc1cccc(C)c1-n1cc(C(=O)O)c(=O)c2cc(F)c(N3CCN(C)CC3)cc21, the MIC (Streptococcus pyogenes) is reported as greater than 100 µg/mL.

For CCn1cc(C(=O)O)c(=O)c2cc(F)c(N3CCNCC3)cc21 [NORFLOXACIN], the MIC (Streptococcus pyogenes) was 3.1 µg/mL (≈ 9.71 µM).
